Bioassay records as filed in PubChem BioAssay.
HCT116 PTEN-null – growth suppression of PTEN-null HCT116, primary screen, cell-based, CellTiter-Glo; viability, % at 10 µM; AID 827, 2007; HCT116 PTEN-null viability, 60 h; hits give low values; actives 1.2% (n = 140,000);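 active means viability at or below a set limit, 4 SD under the median of all tested compounds, cut at about 3.7% in these data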;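 further: PTEN knockout HCT116 line with beta catenin targeted HCT116 as companion control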
HCT116 bCat-KO – primary screen for growth suppressors in beta-catenin knockout HCT116 cells (colon tumor, human); HCT116 beta-catenin knockout viability, CellTiter-Glo, 60 h; hits give low values; viability, % at 10 µM; actives 1.5% (n = 140,000);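 active means viability at or under a set limit, the compound median less 4 SD, cut at about 6% in these data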
HUVEC prolif 384 – inhibitors of HUVEC proliferation, primary screen, cell-based, 384-well; CellTiter-Glo luminescence, 72 h; hits give low values; viability, % at 10 µM (by protocol); actives 1.1% (n = 86,000); AID 648, 2007;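 active means viability at or below 30%; inactive means viability above 30%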
Lung fibro prol – antiproliferative effect on LL 47 fibroblasts – human, LL 47 cells, CellTiter-Glo luminescence, primary screen; LL 47 human lung fibroblast viability, ATP luminescence; hits give low values; viability, % at 10 µM; actives 1.1% (n = 85,000);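 active means viability at or below 50% in the single dose screen; inactive means viability above 50%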;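 further: compound exposure lasted 72 h before the ATP readout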
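Material: human lung fibroblast line LL 47, low passage; Evaluation: viability percentage against median untreated-cell control; Buffer or medium: 15% FBS in IMEM; Incubation: 72 h compound exposure at 37 °C after overnight plating; Dosing: 0.1% DMSO in all compound wells; Measured by: CellTiter-Glo luminescence.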
H69AR inhibit – proliferation blockers of H69AR lung cancer cells, primary screen, cell-based, human, 86K library | H69AR lung tumor viability, ATP luminescence, 72 h; hits give low values | actives 6% (n = 85,000) | viability, % at 10 µM | AID 598, 2007;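 active means viability at or below 40%; inactive means viability above 40%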;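 further: multidrug resistant small cell line overexpressing MRP-1 efflux transporter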
Hits are given with their value; . = inactive; / = no result given. Many of the other results were omitted from the sample, so hits are more common in it than they were.

SMILES	HCT116 PTEN-null	HCT116 bCat-KO	HUVEC prolif 384	Lung fibro prol	H69AR inhibit
O=S(=O)(c1ccc(S(=O)(=O)N2CCCC2)cc1)N1CCCCCC1	.	.	.	.	.
CCc1nnc(NC(=O)c2ccc3c(c2)C(=O)N(CC)C3=O)s1	.	.	.	.	.
Cn1c(=O)c2c(nc(N/N=C/c3ccc(OC(=O)c4ccco4)cc3)n2Cc2ccccc2)n(C)c1=O	.	.	/	/	/
COc1ccc(-c2nnc(NC(=O)C3=COCCO3)o2)cc1	.	.	/	/	/
O=C1c2ccccc2C(=O)C1c1ccc2ccccc2n1	.	.	.	.	28.1
CC1(C)CC(CC(=O)Nc2nccs2)(c2ccccc2)CCO1 (stereo unspecified)	.	.	/	/	/
COc1ccc2cc(C(c3nnnn3Cc3ccc(F)cc3)N3CCCCCC3)c(=O)[nH]c2c1 (stereo unspecified)	.	.	.	.	36.9
COc1ccc(-c2nnc(SCC(=O)Nc3sc4c(c3C#N)CCCC4)n2-c2ccccc2)cc1	1.7	3.9	3.7	27.0	2.3
CC(=O)N1CCCc2cc(S(=O)(=O)N(CC(C)C)CC(C)C)ccc21	.	.	.	.	.
CCCN1Cc2cccc(C(=O)Nc3ccc(N4CCN(CC)CC4)cc3)c2C1=O	/	/	.	.	22
CC(C)OC(=O)/C(C#N)=C/c1c[nH]c2ccccc12	.	.	/	/	/
COc1cc(N2CCCC2)c(OC)cc1/C=C(/C#N)c1cccc(F)c1	.	.	.	.	25
COC(=O)c1sc2ccccc2c1NC(=O)c1ccc(S(=O)(=O)N2CC(C)CC(C)C2)cc1 (stereo unspecified)	.	.	/	/	/
O=C(CCN1Cc2ccccc2C1)c1ccc2c(c1)OCCO2	.	.	.	.	1.0
COc1ccc(C)cc1NC(=O)c1cc2c(C)nc3ccccc3c2o1	/	/	.	.	.
CN1CC=C2C(C#N)=C(N)C(C#N)(C#N)C(CCc3ccccc3)C2C1 (stereo unspecified)	.	.	.	.	.
COc1cccc2cc(C(=O)NCc3ccco3)c(=Nc3ccc(C(=O)O)cc3)oc12	.	.	.	.	11.9
O=c1cc(-c2c(F)c(F)c(F)c(F)c2F)oc2ccccc12	/	2.2	/	/	/
CCC(C)(C(=O)NC1CCCCC1)N(Cc1ccco1)C(=O)Cc1cccs1 (stereo unspecified)	.	.	.	.	.
CCOc1cc(-c2cc(-c3ccc(N)cc3)nc(N)c2C#N)ccc1O	.	.	.	.	3.6
Brc1cc2c(cc1/C=N/Nc1nc(N3CCOCC3)nc(N3CCOCC3)n1)OCO2	.	.	/	/	/
COc1ccc(/C=N\NC(=O)c2nn(C)cc2Cl)cc1CN1CCOCC1	.	.	/	/	/
COc1ccc2cc(C)c3nnc(SCC(=O)Nc4nc(-c5ccc(F)cc5)cs4)n3c2c1	2.0	2.7	/	/	/
N#CC(=C1CCCC1)c1nc(-c2ccccc2O)cs1	.	.	.	.	29
Cc1ccc(NC(=O)CN(C)C(=O)Cn2ncc(Cl)c(Cl)c2=O)cc1	1.0	1.6	/	/	/
SMILES	HCT116 PTEN-null	HCT116 bCat-KO	HUVEC prolif 384	Lung fibro prol	H69AR inhibit
Cc1noc2ncnc(Sc3ccccc3Cl)c12	.	.	18	.	2.0
Cc1c(Cl)c([N+](=O)[O-])nn1CC(=O)Nc1ccc2c(c1)OCO2	.	.	/	/	/
CN(C)N1C(N)=C(C#N)C(c2cccnc2)C2=C1CCCC2=O (stereo unspecified)	.	.	/	/	/
Cc1c([N+](=O)[O-])c([N+](=O)[O-])nn1CC(=O)N1CCCCC1	.	.	/	/	/
COc1ccc(OCC(=O)NC(=S)Nc2ccccc2F)cc1	.	.	/	/	/
N#CC(c1ccc(F)cc1)c1ccc(C(=O)c2ccc(F)cc2)cc1 (stereo unspecified)	.	.	.	.	.
C=CCn1c(Cc2ccc(OC)cc2)nnc1SCc1nc2ccccc2c(=O)[nH]1	.	.	.	.	.
CCONC(=O)Nc1ccccc1	.	.	/	/	/
CSc1nc2sc3c(c2c2nncn12)CCC3	.	.	.	.	.
CCOC(=O)c1c(CN2CCN(CCO)CC2)n(C)c2cc(Br)c(OC)cc12	.	.	.	.	16.5
CCOc1ccc2nc(NS(=O)(=O)Cc3ccccc3)sc2c1	.	.	.	.	21
CCC1=Nc2cc(C(=O)NCc3ccco3)ccc2Sc2ccc(C)cc21	.	.	/	/	/
c1cc2c3c(cccc3c1)NC1(CCCCC1)N2	.	.	.	.	.
CC(C)[C@H](NC(=O)OC(C)(C)C)c1nnc(S(=O)(=O)Cc2c(F)cccc2Cl)o1	/	/	.	2.6	0.9
CCc1cc2c(=O)n(-c3ccc(C)cc3)cnc2s1	.	.	.	.	.
CCN1CCN(c2cc(C)c3cc(NC(=O)c4cncc(Br)c4)ccc3n2)CC1	1.2	1.0	23	.	.
CCOC(=O)c1ccc(NC(=O)CCc2nc(-c3ccc(Cl)cc3)no2)cc1	.	.	.	.	24
O=C(NCc1ccc(F)cc1)C(=O)NCC1OCCN1C(=O)c1cccs1 (stereo unspecified)	.	.	/	/	/
COC(=O)C1=C(C)NC(C)=C(C(=O)OC)C1c1ccc2ccccc2n1	.	.	.	.	.
COc1ccc(N(C)S(=O)(=O)c2cccc3cccnc23)c(OC)c1	.	.	.	.	17
CC(C)(C)C(=O)NC(=S)NNC(=O)c1sc2ccccc2c1Cl	.	3.0	/	/	/
CN(C)c1cccc2c(C=C(C#N)C#N)ccc(N(C)C)c12	.	.	/	/	/
Fc1ccc(CNc2ncnc3c2cnn3-c2ccccc2)cc1	.	.	.	.	37
O=C(CC1(O)C(=O)N(Cc2ccccc2)c2ccccc21)c1ccncc1 (stereo unspecified)	.	.	.	.	17
